# Experimental data gathered from unrelated publications.
# Compare with care: the assays were run in different laboratories.
# Target: Serine/threonine-protein kinase 24 (STK24, Homo sapiens, UniProt Q9Y6E0)
SMILES,effect on,method,concentration,remaining binding [%]
COc1ncc2cc3ccccc3nc2c1C#N,cell-free assay,competition with immobilised ligand,5 µM,97
Cc1cnn2ncc(-c3ccnc(N(C)C)n3)c2c1,binding,,1 µM,98
C[C@H](c1cccc(C#N)c1)n1cc(Cl)cc(C(N)=O)c1=N,cell-free assay,competition with immobilised ligand,1 µM,89
CNC(=O)[C@@H]1CC[C@@H](n2c(-c3ccc4cnccc4c3)nc3ccc(C(=O)NCc4cccc(C(N)=O)c4)cc32)C1,binding,competition with immobilised ligand,1 µM,100
O=C(NCc1ncc(C(F)(F)F)cc1Cl)c1ccc2c(c1)C1(CCS(=O)(=O)CC1)[C@@H](C1CC1)N2S(=O)(=O)c1ccc(F)cc1,cell-free assay,competition with immobilised ligand,1 µM,100
O=C(NCCCN1CCOCC1)c1ccc(Nc2nccc(-c3cc4ccccc4s3)n2)cc1,binding,competition with immobilised ligand,1 µM,39
N[C@@H]1CCN(c2nccc(-c3cnn4ncccc34)n2)C1,binding,,1 µM,100
O=C(c1ccc(Nc2ncc(Cl)c(-c3ccc(Cl)s3)n2)cc1)N1CCC(N2CCCC2)CC1,binding,competition with immobilised ligand,1 µM,44
Nc1ncc2c(n1)-c1c([nH]c3ccc(C#CC4CC4)cc13)CCCC2,binding,competition with immobilised ligand,1 µM,80
COc1cnc(Nc2cccc(S(N)(=O)=O)c2)nc1N1CCN(c2ccccc2)CC1,binding,competition with immobilised ligand,1 µM,82
O=C(NS(=O)(=O)c1ccc(NCC2CCOCC2)c([N+](=O)[O-])c1)c1ccc(N2CCN(Cc3ccc(C(F)(F)F)cc3-c3ccc(Cl)cc3)CC2)cc1Oc1cnc2[nH]ccc2c1,cell-free assay,competition with immobilised ligand,1 µM,100
O=C(NCC1CCOCC1)c1n[nH]cc1NC(=O)c1c(F)cccc1F,binding,competition with immobilised ligand,1 µM,89
O=C(c1ccc(Nc2ncc(Cl)c(-c3cc4ccccc4s3)n2)cc1)N1CCC(N2CCCC2)CC1,binding,competition with immobilised ligand,1 µM,92
CN(C)c1nccc(-c2cnn3ncccc23)n1,binding,,1 µM,100
FC(F)(F)Oc1cccc(-c2cnc3ccc(-c4ccncc4)nn23)c1,cell-free assay,competition with immobilised ligand,5 µM,86
CS(=O)(=O)NCC[C@H](NC(=O)c1cncc2c1cnn2-c1ccc(F)cc1)c1ccnc(S(C)(=O)=O)c1,cell-free assay,competition with immobilised ligand,1 µM,100
COc1ccnn2ncc(-c3ccnc(N(C)C)n3)c12,binding,,1 µM,100
CCCCN(CCCC)C(=O)CN1C[C@@H](c2cc(OC)c3c(c2)OCO3)[C@H](C(=O)O)[C@H]1CC(C)(C)CCC,cell-free assay,competition with immobilised ligand,1 µM,93.9
C[C@@H]1CCN(c2nccc(-c3cnn4ncccc34)n2)C1,binding,,1 µM,63
